Screening data deposited in PubChem BioAssay by several laboratories.
WT yeast gro inh: growth inhibition of WT strain, primary screen, mitochondrial fusion inhibitor project, WT and mutant strains, chemical genetic. inhibition, % at 10 µM. mitochondrial fusion phenotypic screen. 190,000 tested, 2.1% active; in the data active = inhibition above about 58%; tested in S. cerevisiae
Yeast growth inh: growth inhibitors of yeast BB579 in restrictive medium, primary screen, yeast lifespan-shortening project, S. cerevisiae | 140,000 tested, 0.51% active | AID 804, 2007 | OD615, 48 h | inhibition, % at 10 µM;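 active = inhibition above a set limit, 3 SD over the mean compound inhibition, cut at about 44% in these data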
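Test system: DeaD yeast strain BB579 / Buffer or medium: restrictive glucose-based CSMM-D medium / Doses: single 10 µM dose / Schedule: 4 h cell preincubation, 48 h compound exposure, 30 °C humidified / Technique: culture absorbance at 615 nm / Controls: amphotericin B positive control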
RAM network inh: inhibitors of the yeast RAM network, primary screen, dse1pr::URA3 reporter, 5-FOA selection. S. cerevisiae dse1pr::URA3 reporter, 5-FOA growth OD615, 2 d; analog-sensitive cbk1-as2 kinase mutant strain. inhibition, % at 50 µM. 190,000 tested, 1.8% active. AID 868, 2007;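 active = inhibition above a set limit, 3 SD over mean compound inhibition, cut at about 8.4% in these data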;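 note: 0% = DMSO-only wells with no growth and 100% = 10 µM 1-NA-PP1 full growth; inhibition rescues growth on 5-FOA so higher OD means more RAM inhibition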
hDAT+cocaine: changed hDAT dopamine uptake under cocaine IC80, either direction, primary screen, cocaine antagonist project, cell-based, LLC-PK1 hDAT, [14C]-dopamine uptake, MLSMR. Sodium-dependent dopamine transporter (Homo sapiens), Q01959. LLC-PK1 hDAT cells, [14C]-dopamine uptake with cocaine IC80; actives deviate in either direction. B-score at 10 µM. 110,000 tested, 1.3% active. AID 449768, 2010;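 active = Z score or B-score, a plate-position-corrected score, falls beyond the plate's 99.7% confidence bounds, in either direction; inactive = both scores lie inside the 99.7% bounds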;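 note: scored against the spread of the other compound wells on the same plate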
Target sequence (Q01959 whole entry, looked up): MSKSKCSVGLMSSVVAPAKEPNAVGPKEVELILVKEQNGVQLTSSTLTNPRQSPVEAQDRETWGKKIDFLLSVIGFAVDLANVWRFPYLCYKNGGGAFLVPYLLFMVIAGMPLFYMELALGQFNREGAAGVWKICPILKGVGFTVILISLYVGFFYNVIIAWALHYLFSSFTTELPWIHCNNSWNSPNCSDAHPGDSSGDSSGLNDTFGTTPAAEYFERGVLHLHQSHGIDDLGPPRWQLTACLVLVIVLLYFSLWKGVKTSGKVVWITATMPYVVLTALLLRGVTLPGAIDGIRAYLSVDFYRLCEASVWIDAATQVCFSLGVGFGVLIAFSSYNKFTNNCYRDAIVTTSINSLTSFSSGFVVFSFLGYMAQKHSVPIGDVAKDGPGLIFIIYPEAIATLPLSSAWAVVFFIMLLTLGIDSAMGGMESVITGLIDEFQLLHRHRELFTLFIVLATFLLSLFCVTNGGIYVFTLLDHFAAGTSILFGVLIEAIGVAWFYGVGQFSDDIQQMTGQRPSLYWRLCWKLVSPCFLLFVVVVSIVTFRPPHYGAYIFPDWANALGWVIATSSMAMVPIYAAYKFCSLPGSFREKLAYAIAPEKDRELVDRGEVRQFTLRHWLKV
Measles CPE: compounds protecting cells from measles virus cytopathic effect, primary screen, measles RdRp inhibitor project, single point, MLSMR library, absorbance | protection (pct of control), % at 4 µM | AID 841, 2007 | Measles virus-infected cells, CPE protection | 140,000 tested, 1.5% active; in the data active = protection mostly above about 24%, no sharp cut-off; inactive = mostly below about 26%
Yeast lifespan up: compounds extending yeast replicative lifespan, primary screen, S. cerevisiae, OD615; S. cerevisiae growth with nicotinamide; deaD strain in restrictive glucose medium; inhibition of the nicotinamide effect, % at 10 µM; 130,000 tested, 0.68% active; AID 775, 2007;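 active = inhibition above a set limit, placed 3 SD over the median of all compounds, cut at about 26% in these data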;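 note: 0% = nicotinamide-treated wells and 100% = cells grown without nicotinamide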
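Material: Modified budding yeast, DeaD strain | Medium: Restrictive glucose medium | Probe or stimulus: 1.5 mM nicotinamide | Dosing: Single dose 10 µM compound, 0.25% DMSO | Times: 48 h at 30 °C | Technique: OD615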
* = called active by the depositor; / = no result shown. The list is not random: actives were taken first. Their share in the collection is about 6.1%.

SMILES	WT yeast gro inh	Yeast growth inh	RAM network inh	hDAT+cocaine	Measles CPE	Yeast lifespan up
CCCOC(=O)c1ccc(Oc2c(-c3ccc(O)cc3O)n[nH]c2C)cc1	57	-26	5	0.27	21	-7
CCC(Sc1nnnn1-c1ccccc1)C(=O)Nc1nc2ccccc2s1 (stereo unspecified)	58*	-41	3	2.3	23	-2
COc1ccc(C(=O)c2coc3ccc(O)c(CN4CCOCC4)c23)cc1	9	-36	0	3.5*	9	7
CCCCNC(=S)N(Cc1ccco1)Cc1cc2cc3c(cc2[nH]c1=O)OCCO3	11	-9	8.5*	/	22	0
COc1ccc(/C=C/C=C2\NC(=S)NC2=O)cc1	5	/	10*	/	/	/
COCCn1c(C)cc(C(=O)COC(=O)c2ccc[nH]c2=O)c1C	-16	-14	2	/	28	5
O=C(Cc1ccc([N+](=O)[O-])cc1)N1CCCCCC1	-8	/	1	/	/	/
COc1ccc(C)cc1NC(=O)CSc1nnc(COc2ccccc2)n1Cc1ccco1	6	-13	9.5*	/	15	-4
O=C(N/N=C/c1cccc([N+](=O)[O-])c1)c1ccc(CN2CCOCC2)cc1	-7	-15	0	/	4	-4
CCOC(=O)c1ccc(-n2c(N)c(C(=O)NCc3ccco3)sc2=S)cc1	10	10	6	0.8	51*	-33
S=C(NCC1CCCO1)Nc1cccc2ccccc12 (stereo unspecified)	-8	/	0	/	/	/
COc1ccc(Sc2cc(C(F)(F)F)nc(-c3ccccn3)n2)cc1	62*	-16	-1	-1.3	8	-8
CNC(=S)Nc1ccc(OCc2ccccc2)cc1	11	/	1	/	/	/
c1ccc(N/N=C2\CCCc3ccccc32)nc1	65*	/	1	/	/	/
O=C(NNC(=O)c1cccs1)c1ccc(S(=O)(=O)N2CCCCC2)cc1	-7	-1	-1	/	26*	9
Cc1cc(C(=O)COC(=O)c2ccc[nH]c2=O)c(C)n1-c1ccc(Br)cc1	-3	91*	0	/	23	-7
CC1CC(C)CN(CCCCOc2ccc([N+](=O)[O-])cc2)C1 (stereo unspecified)	18	-20	0	/	9	9
O=C(Nc1nc(-c2ccccc2)cs1)c1ccccc1NS(=O)(=O)c1ccc(F)cc1	78*	-19	3	/	2	12
Cc1cc(C)c2c(N)c(C(=O)NCC3CCCCC3)sc2n1	12	21	0	-0.77	25*	-2
CCSC1=C(C#N)C2(CCCC2)C(C#N)=C(N)N1	-24	-48	4	-2.7*	5	-12
COc1ccccc1C(=O)O/N=C(\N)c1ccccc1Cl	-10	-28	1	/	15	-3
CCN(CC)C(=O)Cn1c(=O)c2ccccc2n2c(=S)sc(-c3cccc(C)c3)c12	-3	-26	8	/	3	0
CCOc1ccc(CCNC(=O)CCn2cccc2)cc1OCC	2	-3	1	-4.3*	21	-16
CSc1sc(C(=O)O)c2c1C(=O)CCC2	13	-38	3	-2.3*	22	7
CCOC(=O)c1cccc(NC(=O)CN(c2ccc(C)cc2)S(=O)(=O)c2c(C)n[nH]c2C)c1	3	-36	4	1.3	34	-8
SMILES	WT yeast gro inh	Yeast growth inh	RAM network inh	hDAT+cocaine	Measles CPE	Yeast lifespan up
Cc1ccc(CC(=O)N2CCN(c3ccccn3)CC2)cc1	-9	-25	1	0.17	7	-7
Cc1ccc(CS(=O)(=O)c2nc3c(c(N(C)C)n2)CCCC3)cc1	3	/	2	/	/	/
NNc1nc2ccc(F)cc2s1	65*	-20	-1	/	12	-6
CCCCNC(=S)N(C)/N=C/c1ccc2c(c1)OCO2	78*	-14	2	/	5	-3
CCOc1ccc(N=Cc2c(O)c3ccccc3oc2=O)cc1	5	-39	2	/	19	88*
Nc1nc(N)nc(COc2ccccc2)n1	-15	/	2	/	/	/
CC(=O)N1CCc2cc(C(=O)CN3CCN(c4cccc(Cl)c4)CC3)ccc21	8	20	2	1.3	10	0
CCCCn1c(O)c(N=Nc2ccccn2)c2ccccc21	68*	-14	-1	/	4	-5
COc1ccccc1OCCCc1c(C)n[nH]c1C	1	100*	-1	0.13	14	-30
Cc1ccc(CN2CCN(C/C(Cl)=C/c3ccccc3)CC2CCO)o1 (stereo unspecified)	0	/	0	/	/	/
COc1ccc(-c2nsc3c(N4CCCCC4)ncnc23)cc1	8	-39	3	-1.6	17	-1
CN(C)c1ccc([C@@H]2[C@@H]([N+](=O)[O-])[C@H]3C=Cc4ccccc4N3[C@H]2C(=O)c2ccc(Cl)cc2)cc1	3	-9	2	/	6	32*
S=C(NCCc1ccccc1)N/N=C/c1ccccc1Cl	64*	-26	1	/	11	-2
Cc1cc(C)nc(SCc2cc(=O)c(OC(=O)c3cc([N+](=O)[O-])ccc3Cl)co2)n1	7	-39	3	/	2	19
Cc1ccccc1C(=O)NC(=S)Nc1sc2c(c1C#N)CCC(C)C2 (stereo unspecified)	8	-32	2	0.029	59*	-15
O=[N+]([O-])c1ccc(Oc2ccc(S(=O)(=O)N3CCCCC3)cc2)cc1	15	-26	3	/	10	-5
CCCC(=O)Nc1cccc(-c2nc3ccccc3c(=O)o2)c1	-1	/	1	/	/	/
COc1ccc(C(=O)C2CCCN(C/C=C/c3ccccc3OC)C2)c(OC)c1 (stereo unspecified)	24	/	-1	/	/	/
CCCCC(C)n1[nH]c(=O)cc1N (stereo unspecified)	12	-56	0	-0.93	9	0
CCCCNC(=S)Nc1ccc([N+](=O)[O-])cc1	55	17	1	/	39	-5
CCCN1CCN(C(=O)Cn2cccc2C(=O)c2ccccc2)CC1	-20	-7	0	0.31	8	-4
CSC1=NCCN1CCOc1ccccc1	-6	/	4	/	/	/
FC(F)Oc1ccc(NC(=S)NCc2ccccc2)cc1Cl	58*	-27	2	-0.89	8	-14
